Laboratory results published in ChEMBL document CHEMBL5724801, “EUbOPEN Chemogenomics Library - Multiplex” (2024).
“And” between values parts separate entries of the source, which are not always exact repeats. Equal entries are not always repeated.

Test system: HEK-293T
Experiment: Multiplex assay against HEK293T
Format: toxicity, cell-based
Conditions: human
How it was run: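 Compound was added to live cells that had been stained at seeding with Hoechst33342, BioTracker Green Microtubule Cytoskeleton Dye, MitoTracker Red and Annexin V Alexa Fluor 680, and imaging followed on a CQ1 microscope at 37°C and 5% CO2. CellPathfinder machine-learning gating divided cells into Hoechst high-intensity objects or normal cells, normal cells into healthy, pyknosed or fragmented nuclei, and pyknosed cells into mitotic or apoptotic. Tubulin, mitochondrial-mass and membrane-permeability phenotypes are per cents of healthy-nucleus cells.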

[1] = 12 h, 1 µM, compound concentration 1 uM
[2] = 12 h, 10 µM, compound concentration 10 uM
[3] = 24 h, 1 µM, compound concentration 1 uM
[4] = 24 h, 10 µM, compound concentration 10 uM
[5] = 48 h, 1 µM, compound concentration 1 uM
[6] = 48 h, 10 µM, compound concentration 10 uM

Compound: N#Cc1c(Oc2cccc(OS(=O)(=O)CCCC(F)(F)F)c2)cccc1C(F)(F)F
- Population Apoptotic (%) [1]: 35% and 63%
- Population Fragmented Nuclei (%) [1]: 4% and 6%
- Population Healthy Nuclei (%) [1]: 86% and 75%
- Population Hoechst High Intensity Objects (%) [1]: 5% and 11%
- Population Membrane Permeable-Phenotype (%) [1]: 0%
- Population Mitochondria Different-Phenotype (%) [1]: 46% and 60%
- Population Mitotic Cells (%) [1]: 65% and 36%
- Population Normal (%) [1]: 94% and 88%
- Population Pyknosed Nuclei (%) [1]: 8% and 17%
- Population Tubulin-Different-Phenotype (%) [1]: 38% and 28%
- Total Cell Count [1]: 490 and 349
- Population Apoptotic (%) [2]: 42% and 44%
- Population Fragmented Nuclei (%) [2]: 8% and 6%
- Population Healthy Nuclei (%) [2]: 65% and 64%
- Population Membrane Permeable-Phenotype (%) [2]: 0%
- Population Mitochondria Different-Phenotype (%) [2]: 74% and 81%
- Population Mitotic Cells (%) [2]: 57% and 55%
- Population Normal (%) [2]: 89% and 59%
- Population Pyknosed Nuclei (%) [2]: 25% and 28%
- Population Tubulin-Different-Phenotype (%) [2]: 65% and 58%
- Total Cell Count [2]: 290 and 318
- Population Apoptotic (%) [3]: 28% and 60%
- Population Fragmented Nuclei (%) [3]: 10% and 8%
- Population Healthy Nuclei (%) [3]: 77% and 81%
- Population Hoechst High Intensity Objects (%) [3]: 3% and 9%
- Population Membrane Permeable-Phenotype (%) [3]: 0%
- Population Mitochondria Different-Phenotype (%) [3]: 34% and 48%
- Population Mitotic Cells (%) [3]: 71% and 40%
- Population Normal (%) [3]: 96% and 90%
- Population Pyknosed Nuclei (%) [3]: 12% and 9%
- Population Tubulin-Different-Phenotype (%) [3]: 26% and 20%
- Total Cell Count [3]: 654 and 412
- Population Apoptotic (%) [4]: 43% and 45%
- Population Fragmented Nuclei (%) [4]: 9% and 10%
- Population Healthy Nuclei (%) [4]: 77% and 61%
- Population Membrane Permeable-Phenotype (%) [4]: 0%
- Population Mitochondria Different-Phenotype (%) [4]: 66% and 68%
- Population Mitotic Cells (%) [4]: 56% and 54%
- Population Normal (%) [4]: 86% and 52%
- Population Pyknosed Nuclei (%) [4]: 13% and 27%
- Population Tubulin-Different-Phenotype (%) [4]: 56% and 41%
- Total Cell Count [4]: 338 and 312
- Population Apoptotic (%) [5]: 20% and 56%
- Population Fragmented Nuclei (%) [5]: 13% and 12%
- Population Healthy Nuclei (%) [5]: 81% and 82%
- Population Hoechst High Intensity Objects (%) [5]: 1% and 5%
- Population Membrane Permeable-Phenotype (%) [5]: 1% and 0%
- Population Mitochondria Different-Phenotype (%) [5]: 21% and 23%
- Population Mitotic Cells (%) [5]: 79% and 43%
- Population Normal (%) [5]: 98% and 94%
- Population Pyknosed Nuclei (%) [5]: 5%
- Population Tubulin-Different-Phenotype (%) [5]: 15% and 13%
- Total Cell Count [5]: 986 and 568
- Population Apoptotic (%) [6]: 44% and 58%
- Population Fragmented Nuclei (%) [6]: 11%
- Population Healthy Nuclei (%) [6]: 78% and 69%
- Population Membrane Permeable-Phenotype (%) [6]: 0%
- Population Mitochondria Different-Phenotype (%) [6]: 44% and 47%
- Population Mitotic Cells (%) [6]: 55% and 41%
- Population Normal (%) [6]: 94% and 75%
- Population Pyknosed Nuclei (%) [6]: 10% and 18%
- Population Tubulin-Different-Phenotype (%) [6]: 29% and 23%
- Total Cell Count [6]: 464 and 363

Compound: O=C(Nc1c[nH]nc1-c1nc2cc(CN3CCOCC3)ccc2[nH]1)NC1CC1 [AT-9283]
- Population Apoptotic (%) [1]: 12.17% and 7.08%
- Population Fragmented Nuclei (%) [1]: 0.89% and 3.5%
- Population Healthy Nuclei (%) [1]: 48% and 17.48%
- Population Hoechst High Intensity Objects (%) [1]: 0%
- Population Membrane Permeable-Phenotype (%) [1]: 0.93% and 0%
- Population Mitotic Cells (%) [1]: 87.83% and 92.92%
- Population Normal (%) [1]: 100%
- Population Pyknosed Nuclei (%) [1]: 51.11% and 79.02%
- Total Cell Count [1]: 225 and 143
- Population Apoptotic (%) [2]: 9.66% and 13.57%
- Population Fragmented Nuclei (%) [2]: 1.6% and 0.63%
- Population Healthy Nuclei (%) [2]: 28% and 10.76%
- Population Hoechst High Intensity Objects (%) [2]: 0%
- Population Membrane Permeable-Phenotype (%) [2]: 0% and 11.76%
- Population Mitotic Cells (%) [2]: 90.34% and 86.43%
- Population Normal (%) [2]: 100%
- Population Pyknosed Nuclei (%) [2]: 70.4% and 88.61%
- Population Tubulin-Different-Phenotype (%) [2]: 20% and 35.29%
- Total Cell Count [2]: 250 and 158
- Population Apoptotic (%) [3]: 21.74% and 12.8%
- Population Fragmented Nuclei (%) [3]: 4.26% and 2.61%
- Population Hoechst High Intensity Objects (%) [3]: 0.35% and 0%
- Population Membrane Permeable-Phenotype (%) [3]: 0% and 4.17%
- Population Mitochondria Different-Phenotype (%) [3]: 18.06% and 0%
- Population Mitotic Cells (%) [3]: 78.26% and 87.2%
- Population Normal (%) [3]: 99.65% and 100%
- Population Pyknosed Nuclei (%) [3]: 40.78% and 81.7%
- Population Tubulin-Different-Phenotype (%) [3]: 17.42% and 16.67%
- Total Cell Count [3]: 283 and 153
- Population Apoptotic (%) [4]: 24.17% and 28.99%
- Population Fragmented Nuclei (%) [4]: 0.37% and 0.67%
- Population Hoechst High Intensity Objects (%) [4]: 0.37% and 0%
- Population Membrane Permeable-Phenotype (%) [4]: 1.79% and 0%
- Population Mitotic Cells (%) [4]: 75.83% and 71.01%
- Population Normal (%) [4]: 99.63% and 100%
- Population Pyknosed Nuclei (%) [4]: 78.73% and 92.62%
- Population Tubulin-Different-Phenotype (%) [4]: 33.93% and 40%
- Total Cell Count [4]: 269 and 149
- Population Apoptotic (%) [5]: 44.44% and 22.06%
- Population Fragmented Nuclei (%) [5]: 2.23% and 0%
- Population Healthy Nuclei (%) [5]: 80.17% and 46.03%
- Population Hoechst High Intensity Objects (%) [5]: 0% and 0.79%
- Population Membrane Permeable-Phenotype (%) [5]: 3.83% and 1.72%
- Population Mitochondria Different-Phenotype (%) [5]: 49.13% and 22.41%
- Population Mitotic Cells (%) [5]: 55.56% and 77.94%
- Population Normal (%) [5]: 100% and 99.21%
- Total Cell Count [5]: 358 and 127
- Population Apoptotic (%) [6]: 52.36% and 56.2%
- Population Fragmented Nuclei (%) [6]: 1.67% and 2.67%
- Population Hoechst High Intensity Objects (%) [6]: 0.83% and 0%
- Population Membrane Permeable-Phenotype (%) [6]: 0%
- Population Mitochondria Different-Phenotype (%) [6]: 88.89% and 55.56%
- Population Mitotic Cells (%) [6]: 47.64% and 43.8%
- Population Normal (%) [6]: 99.17% and 100%
- Population Pyknosed Nuclei (%) [6]: 79.58% and 91.33%
- Population Tubulin-Different-Phenotype (%) [6]: 24.44% and 55.56%
- Total Cell Count [6]: 242 and 150
